Screening results deposited in PubChem BioAssay by several laboratories.
The full list was thinned out, with hits kept by preference.
S1P4 ag: S1P4 receptor agonists, primary screen, cell-based | hit rate 0.35% among 220,000 | AID 1509, 2009 | Sphingosine 1-phosphate receptor 4 (Homo sapiens), O95977 | activation, % at 4.98 µM | S1P4-expressing cell line, agonist reporter assay; in the data active = activation above about 11%;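 also: 0% = DMSO vehicle and 100% = reference agonist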
S1P4 antagonist: S1P4 receptor antagonists, primary screen, cell-based; S1P4-expressing cells, antagonist mode, reporter read-out; inhibition, % at 4.98 µM; hit rate 0.26% among 220,000; AID 1510, 2009; in the data active = inhibition above about 29%;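 also: 0% = wells stimulated with agonist and 100% = vehicle wells without agonist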
S1P3 antag: S1P3 receptor antagonists, primary screen, cell-based; Sphingosine 1-phosphate receptor 3 (Homo sapiens), Q99500; CHO S1P3 NFAT-BLA reporter, FRET fluorescence, antagonist mode; inhibition, % at 4.98 µM; hit rate 0.27% among 170,000; AID 485, 2006;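 active = inhibition above the plate cutoff, the mean inhibition of test wells on that plate plus 3 SD, cut at about 28% in these data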;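 also: cells challenged with S1P at its EC80 of 0.8 µM; blue over green emission ratio from cleaved BLA substrate after 4 h stimulation; 0% = S1P-stimulated wells and 100% = unstimulated DMSO-only wells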
MDM2 E3 inh: MDM2-luciferase reporter signal enhancers, primary screen, MDM2 E3 ligase inhibitor project, cell-based, luminescence, 1536-well; cell-based MDM2 ubiquitination luciferase reporter, 2 h; 0 = plate control, 100 = twice control, blank-subtracted; hit rate 0.11% among 210,000; signal enhancement, % at 5 µM; E3 ubiquitin-protein ligase Mdm2 (Homo sapiens), Q00987;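 active = signal enhancement of 30% or more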;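 also: luminescence tracks abundance of the self-degrading MDM2-luciferase fusion protein; higher signal means inhibition of MDM2 E3 ligase activity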
Target sequence (Q00987 whole entry, looked up, the tested form may be a part): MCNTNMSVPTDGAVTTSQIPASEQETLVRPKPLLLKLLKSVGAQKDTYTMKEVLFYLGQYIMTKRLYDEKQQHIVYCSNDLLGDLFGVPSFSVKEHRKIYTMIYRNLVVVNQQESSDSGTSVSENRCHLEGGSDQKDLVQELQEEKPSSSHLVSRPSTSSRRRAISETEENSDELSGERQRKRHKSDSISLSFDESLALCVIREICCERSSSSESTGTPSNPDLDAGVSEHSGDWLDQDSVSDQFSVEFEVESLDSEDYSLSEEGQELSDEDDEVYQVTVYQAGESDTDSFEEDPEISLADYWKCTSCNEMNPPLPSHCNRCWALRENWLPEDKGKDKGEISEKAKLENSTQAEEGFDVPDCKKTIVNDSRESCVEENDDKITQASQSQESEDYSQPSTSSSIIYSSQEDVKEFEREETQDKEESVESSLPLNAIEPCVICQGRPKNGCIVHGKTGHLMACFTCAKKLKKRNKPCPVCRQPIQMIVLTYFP
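system = mammalian cells stably expressing self-ubiquitinating, self-degrading MDM2 E3–luciferase fusion | quantity = 2000 cells per well seeded | incubation = 4 h cell settling then 2 h compound exposure, 37 °C | signal = SteadyLite luminescence, 15 min reagent step | benchmarks = plate control and blank wells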
Lmaj promast: Leishmania major promastigote growth inhibition, primary screen | hit rate 9% among 200,000 | AID 1063, 2008 | inhibition, % at 10 µM | Leishmania major promastigotes, resazurin fluorescence viability; in the data active = inhibition above about 50%;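 also: promastigotes grown with compound for 44 hours at 28 °C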
An asterisk follows results filed as active; . = not tested or not shown.

SMILES	S1P4 ag	S1P4 antagonist	S1P3 antag	MDM2 E3 inh	Lmaj promast
Oc1ccc(-c2n[nH]c(=S)n2-c2ccc3c(c2)OCCO3)cc1	1	-33	0	.	0
O=C(CN1CCN(c2ncccn2)CC1)N1CCN(C(c2ccccc2)c2ccccc2)CC1	-2	-14	.	.	98*
C#CCNC(=O)C1=C[C@@H](C2CCCCC2)C[C@@H](OCc2ccc(CO)cc2)O1	-2	6	-31	.	96*
Cc1nc2sccn2c(=O)c1CCN1CCC(=C(c2ccc(F)cc2)c2ccc(F)cc2)CC1	0	-1	-2	.	14
CC(C)CC(C(=O)Nc1ccccc1)N1C(=O)C2C3C=CC(C3)C2C1=O (configuration not stated)	1	-12	11	.	3
O=C(NCc1cccc(Cl)c1)c1ccc(S(=O)(=O)Nc2cccc(C(F)(F)F)c2)cc1	0	-5	-7	3	64*
O=C(COc1ccc(S(=O)(=O)NC2CCCCC2)cc1Cl)Nc1ccc2c(c1)OCO2	-1	12	.	-5	8
C=CCn1c(-c2ccc(OC)cc2)csc1=Nc1c(C)n(C)n(-c2ccccc2)c1=O	4	1	.	-7	93*
CC1=Nc2ccccc2N=C(NC(=O)CN2CCN(c3ccccc3)CC2)C1c1ccccc1 (configuration not stated)	0	4	-2	-15	1
CCCN(CCC)S(=O)(=O)c1ccc(C(=O)Nc2nnc(-c3cc(OC)cc(OC)c3)o2)cc1	2	6	7	-1	100*
CCOC(=O)C1(Cc2cccc(OC)c2)CCN(Cc2cccc(OC)c2O)CC1	-1	-18	-9	-6	72*
COc1ccccc1N1CCN(C(=O)Nc2cccc(Cl)c2)CC1	-3	2	.	-10	78*
Fc1cc(Cl)ccc1NC(=S)NCCN1CCOCC1	1	-16	-20	-4	11
CCOC(=O)N1CCN(CC(O)COc2cc(C)ccc2C(C)C)CC1 (configuration not stated)	-1	-2	-8	3	4
O=C(COC(=O)c1cc(Cl)ccc1[N+](=O)[O-])NCc1ccc(Cl)cc1Cl	1	-14	-11	-10	62*
CCOc1ccc(OCc2cccc(C(=O)N/N=C/c3cccnc3)c2)cc1	1	-19	-8	10	58*
COc1ccccc1NC(=O)Cn1c(=O)n(CCc2c[nH]c3ccccc23)c(=O)c2cccnc21	-2	7	11	.	65*
O=C(N/N=C/c1c(O)ccc2ccccc12)c1cccc(C(F)(F)F)c1	-3	4	9	-10	97*
COc1ccc(CNC(=O)CN(C(=O)CCC(=O)Nc2ccccn2)c2cccc(C)c2)cc1	2	-18	1	-2	50*
CCn1c(SCc2ccccc2)nnc1C1CCN(S(=O)(=O)c2ccc(OC)cc2)CC1	-1	-11	.	-44	91*
CCOc1cc(N2CCOCC2)c(OCC)cc1NC(=O)CN1CCC(Cc2ccccc2)CC1	1	-12	4	.	20
CCOC(=O)C1(Cc2ccccc2)CCN(Cc2cccc3nccnc23)CC1	-1	-16	1	-6	44
CCN(CC)CCCCCOc1ccccc1OC	-1	-16	-62	-18	37
COc1ccc(C2c3[nH]c4ccccc4c3CCN2Cc2cccn2-c2ncccn2)cc1C (configuration not stated)	0	-2	15	-8	71*
Cc1cc2c3c(c1)C(C)CC(C)(C)N3C(=O)C2=C(C#N)C#N (configuration not stated)	1	3	-6	4	.
Cc1nc2ccccc2nc1OCC(=O)Nc1ccccc1	0	7	4	-18	-7
